# Screens deposited in PubChem by Broad Institute.
# This excerpt belongs to a sample that is enriched for hits.
# INS-1E rescue: rescue of cytokine-induced death in INS-1E beta cells; INS-1E cytokine-induced death, ATP luminescence, 48 h; normalised: neutral wells 0, positive control 100; protection from cytokine-induced ATP loss, % at 10 µM; 20,000 tested, 0.1% active;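 active means mean replicate protection from cytokine-induced ATP loss at least 50% and at least 75% of replicates each reaching 50%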
#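 assay system = INS-1E rat insulinoma cells | amount = 8000 cells per well | medium = phenol-red-free RPMI with 5% fetal bovine serum | doses = one compound concentration, pin transfer | timing = 48 h cytokine plus compound treatment, 10 min reagent incubation | also added = IL-1β, TNF-α and IFN-γ cytokine mix | signal = CellTiter-Glo luminescence measuring cellular ATP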
# T cruzi HTS: intracellular Trypanosoma cruzi inhibition; intracellular Trypanosoma cruzi in host cells, plate reader; activity score (inhibition), % at 5.01 µM; 22,000 tested, 4.9% active; AID 651903; in the data active means activity score above about 55%;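 further: parasites and compound incubated about four days before reading; 0% = median of neutral control wells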
# A1 apoptosis 2: A1 inhibition read as caspase activation | 24,000 tested, under 10 active | caspase activation, % (concentration not given with the values) | MEF A1-2A-BIM cells, caspase-Glo luminescence, 3 h; percent of clofoctol response, DMSO zero | AID 2465; in the data active means caspase activation above about 5.9%
#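 Evaluation: Caspase-3/7 activity from luminescence increase | Assay system: A1-2A-BIM mouse embryonic fibroblasts | Quantity: 2500 MEF cells/well | Medium: RPMI-1640 plus 10% FBS | Detection: Caspase-Glo 3/7 luminescence, 1 h at room temperature | Dosing: 50 nL compound per well, pinned | Timing: Cells settled overnight, compound exposure 3 h at 37 °C, 5% CO2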
# Active calls of the source: *; · = not tested or not shown.
SMILES,INS-1E rescue,T cruzi HTS,A1 apoptosis 2
C[C@H]1CN([C@@H](C)CO)C(=O)c2cccc(NS(=O)(=O)c3ccc(F)cc3)c2O[C@H]1CN(C)C(=O)Nc1ccc2c(c1)OCO2,6,-6,0
C[C@@H]1CCCCO[C@@H](CN(C)C(=O)Nc2ccc(C(F)(F)F)cc2)[C@H](C)CN([C@@H](C)CO)C(=O)c2cc(NS(=O)(=O)c3ccc(F)cc3)ccc2O1,·,·,0
COCCOC(=O)N1C(=O)[C@@]2(c3cc(C#CC4(O)CCCCCC4)ccc31)[C@H](c1ccccc1OCCO)N1[C@H](c3ccccc3)[C@H](c3ccccc3)OC(=O)[C@H]1[C@@H]2C(=O)N1CCc2cc(OC)c(OC)cc2C1,·,·,1
C[C@H]1CCCCO[C@@H](CN(C)C(=O)Nc2ccc3c(c2)OCO3)[C@@H](C)CN([C@@H](C)CO)C(=O)c2cc(NC(=O)Cc3ccccc3)ccc2O1,·,·,-1
C[C@@H]1CN([C@H](C)CO)C(=O)c2cccc(NS(=O)(=O)c3cn(C)cn3)c2O[C@@H]1CN(C)CC1CCCCC1,1,60*,1
C[C@H]1CN([C@@H](C)CO)C(=O)c2cccc(NC(=O)CCCCCC(=O)Nc3ccccc3N)c2O[C@H]1CN(C)Cc1ccc(Cl)c(Cl)c1,9,70*,1
C[C@H]1CN([C@@H](C)CO)C(=O)c2cccc(NC(=O)NC3CCCCC3)c2O[C@@H]1CN(C)C(=O)Nc1ccc(C(F)(F)F)cc1,-34,29,0
Cc1cccc(CN(C)C[C@@H]2Oc3ncc(-c4cccc(C(F)(F)F)c4)cc3C(=O)N([C@H](C)CO)C[C@@H]2C)c1,·,63*,·
C[C@@H]1CN([C@@H](C)CO)C(=O)c2cc(NS(=O)(=O)c3ccc(Cl)cc3)ccc2O[C@@H](C)CCCCO[C@@H]1CN(C)Cc1ccc(C(F)(F)F)cc1,·,·,1
COc1ccc(S(=O)(=O)Nc2ccc3c(c2)CC(=O)N([C@@H](C)CO)C[C@H](C)[C@H](CN(C)Cc2ccccc2)O3)cc1,2,43,0
COc1ccc(S(=O)(=O)Nc2ccc3c(c2)CC(=O)N([C@H](C)CO)C[C@@H](C)[C@@H](CN(C)Cc2ccc(Oc4ccccc4)cc2)O3)cc1,-29,70*,0
COc1ccc(S(=O)(=O)N(C)C[C@@H]2OCCCC[C@H](C)Oc3ccc(N(C)C)cc3C(=O)N([C@@H](C)CO)C[C@H]2C)cc1,·,·,0
C[C@@H]1CN([C@H](C)CO)C(=O)c2cccc(NC(=O)Nc3ccc(F)cc3)c2O[C@H]1CN(C)Cc1ccc(Cl)c(Cl)c1,-8,35,·
C[C@@H]1CN([C@@H](C)CO)C(=O)c2cccc(NC(=O)Nc3ccccc3)c2O[C@H]1CN(C)Cc1ccc(Oc2ccccc2)cc1,-25,76*,-1
C[C@H]1CN([C@@H](C)CO)C(=O)CCCn2cc(nn2)CO[C@H]1CN(C)S(=O)(=O)c1cccs1,·,-14,1
C[C@H]1CN([C@@H](C)CO)C(=O)CCCn2nncc2CO[C@@H]1CN(C)S(=O)(=O)c1ccc(Oc2ccccc2)cc1,2,73*,1
C[C@H](CO)N1C[C@H](C)[C@H](CN(C)Cc2ccc(Oc3ccccc3)cc2)Oc2c(NS(=O)(=O)c3ccc(Cl)cc3)cccc2C1=O,-43,42,-6
Cn1cc(/C=N\NC(=O)c2ccccc2O)c2ccccc21,14,-22,·
C[C@H]1CN([C@@H](C)CO)C(=O)Cc2cc(NC(=O)Nc3cccc4ccccc34)ccc2O[C@H]1CN(C)CC1CCCCC1,-47,62*,·
C[C@H](CO)N1C[C@H](C)[C@H](CN(C)C(=O)c2ccccc2)OCCCC[C@H](C)Oc2ccc(NC(=O)Nc3ccccc3)cc2C1=O,·,·,0
Cc1ccc(S(=O)(=O)Nc2ccc3c(c2)C(=O)N([C@H](C)CO)C[C@H](C)[C@@H](CN(C)Cc2ccc(-c4ccccc4)cc2)O3)cc1,-3,-23,·
C[C@@H]1CN([C@H](C)CO)C(=O)c2cc(NC(=O)Nc3ccc(C(F)(F)F)cc3)ccc2O[C@@H]1CN(C)Cc1ccccc1,-31,14,-1
C[C@@H]1CN([C@H](C)CO)C(=O)c2cccc(NS(=O)(=O)c3ccccc3)c2O[C@H]1CN(C)S(=O)(=O)c1cccs1,6,3,1
C[C@@H]1CN([C@@H](C)CO)C(=O)c2cc(NC(=O)CCCCCC(=O)Nc3ccccc3N)ccc2O[C@H]1CN(C)C(=O)Nc1cccc2ccccc12,7,38,1
